In ChEMBL document CHEMBL1123539, “[p-[(Thienylcarbonyl)amino]phenoxy]propanolamines derivatives as diuretic and beta-adrenergic receptor blocking agents” (1986):
Blank lines part the entries; values can stand above or below the compound they belong to.

How the values were obtained:
[1] = molecular target: Beta-2 adrenergic receptor (Canis lupus familiaris) (UniProt P54833)
[2] = test system: Rattus norvegicus; test: Compound was tested for oral salidiuretic activity (control/drug treatment value) in rats expressed in Na+, mequiv/6 hr at a dose of 128 mg/kg; 0.114/0.707
[3] = test system: Rattus norvegicus; test: Compound was tested for oral salidiuretic activity (control/drug treatment value) in rats expressed as urinary output. at a dose of 128 mg/kg; 7.70/12.75; assay type: functional, Urine
[4] = molecular target: Beta-1 adrenergic receptor (Homo sapiens) (UniProt P08588); details: Canis lupus familiaris
[5] = test system: Rattus norvegicus; test: Compound was tested for oral salidiuretic activity (control/drug treatment value) in rats expressed as urinary output. at a dose of 128 mg/kg; 7.25/9.43; assay type: functional, Urine
[6] = test system: Rattus norvegicus; test: Compound was tested for oral salidiuretic activity (control/drug treatment value) in rats expressed in Na+, mequiv/6 hr at a dose of 128 mg/kg; 0.112/0.407; assay type: functional, Urine
[7] = test system: Rattus norvegicus; test: Compound was tested for oral salidiuretic activity (control/drug treatment value) in rats expressed as urinary output. at a dose of 32 mg/kg; 10.33/10.75; assay type: functional, Urine
[8] = test system: Rattus norvegicus; test: Compound was tested for oral salidiuretic activity (control/drug treatment value) in rats expressed in Na+, mequiv/6 hr at a dose of 32 mg/kg; 0.140/0.416; assay type: functional, Urine
[9] = test system: Rattus norvegicus; test: Compound was tested for oral salidiuretic activity (control/drug treatment value) in rats expressed as urinary output. at a dose of 128 mg/kg; 7.17/11.25; assay type: functional, Urine
[10] = test system: Rattus norvegicus; test: Compound was tested for oral salidiuretic activity (control/drug treatment value) in rats expressed in Na+, mequiv/6 hr at a dose of 128 mg/kg; 0.202/0.961; assay type: functional, Urine
[11] = test system: Rattus norvegicus; test: Compound was tested for oral salidiuretic activity (control/drug treatment value) in rats expressed in Na+, mequiv/6 hr at a dose of 128 mg/kg; 0.216/0.263; assay type: functional, Urine
[12] = test system: Rattus norvegicus; test: Compound was tested for oral salidiuretic activity (control/drug treatment value) in rats expressed as urinary output. at a dose of 16 mg/kg; 9.05/9.87; assay type: functional, Urine
[13] = test system: Rattus norvegicus; test: Compound was tested for oral salidiuretic activity (control/drug treatment value) in rats expressed as urinary output. at a dose of 128 mg/kg; 9.05/12.83; assay type: functional, Urine
[14] = test system: Rattus norvegicus; test: Compound was tested for oral salidiuretic activity (control/drug treatment value) in rats expressed in Na+, mequiv/6 hr at a dose of 32 mg/kg; 0.216/0.207; assay type: functional, Urine
[15] = test system: Rattus norvegicus; test: Compound was tested for oral salidiuretic activity (control/drug treatment value) in rats expressed in Na+, mequiv/6 hr at a dose of 16 mg/kg; 0.216/0.178; assay type: functional, Urine
[16] = test system: Rattus norvegicus; test: Compound was tested for oral salidiuretic activity (control/drug treatment value) in rats expressed in Na+, mequiv/6 hr at a dose of 64 mg/kg; 0.216/0.097; assay type: functional, Urine
[17] = test system: Rattus norvegicus; test: Compound was tested for oral salidiuretic activity (control/drug treatment value) in rats expressed as urinary output. at a dose of 128 mg/kg; 6.42/15.08; assay type: functional, Urine
[18] = molecular target: Beta-2 adrenergic receptor (Rattus norvegicus) (UniProt P10608); test: The compound was tested for beta-2 adrenergic receptor blocking activity in conscious rats after 1 hr
[19] = test system: Rattus norvegicus; test: Compound was tested for oral salidiuretic activity (control/drug treatment value) in rats expressed as urinary output. at a dose of 64 mg/kg; 6.42/11.25; assay type: functional, Urine
[20] = molecular target: Beta-1 adrenergic receptor (Homo sapiens) (UniProt P08588); test: Compound was tested for beta-1 adrenergic receptor blocking activity in dogs; details: Canis lupus familiaris; target entry is the homologue from another species
[21] = test system: Rattus norvegicus; test: Compound was tested for oral salidiuretic activity (control/drug treatment value) in rats expressed in Na+, mequiv/6 hr at a dose of 64 mg/kg; 0.207/0.766; assay type: functional, Urine
[22] = test system: Rattus norvegicus; test: Compound was tested for oral salidiuretic activity (control/drug treatment value) in rats expressed as urinary output. at a dose of 16 mg/kg; 6.42/9; assay type: functional, Urine
[23] = test system: Rattus norvegicus; test: Compound was tested for oral salidiuretic activity (control/drug treatment value) in rats expressed in Na+, mequiv/6 hr at a dose of 16 mg/kg; 0.207/0.554; assay type: functional, Urine
[24] = test system: Rattus norvegicus; test: Compound was tested for oral salidiuretic activity (control/drug treatment value) in rats expressed in Na+, mequiv/6 hr at a dose of 32 mg/kg; 0.207/0.626; assay type: functional, Urine
[25] = molecular target: Beta-1 adrenergic receptor (Homo sapiens) (UniProt P08588); test: Compound was tested for beta-1 adrenergic receptor blocking activity in conscious rats after 1 hr; details: Rattus norvegicus; target entry is the homologue from another species
[26] = test system: Rattus norvegicus; test: Compound was tested for oral salidiuretic activity (control/drug treatment value) in rats expressed as urinary output. at a dose of 32 mg/kg at 0-6 h; 9.99/13.01; assay type: functional, Urine
[27] = test system: Rattus norvegicus; test: Compound was tested for oral salidiuretic activity (control/drug treatment value) in rats expressed as urinary output. at a dose of 32 mg/kg at 0-2h; 7.42/9.64; assay type: functional, Urine
[28] = molecular target: Beta-1 adrenergic receptor (Homo sapiens) (UniProt P08588); test: Compound was tested for beta-1 adrenergic receptor blocking activity in conscious rats after 5 hr; details: Rattus norvegicus; target entry is the homologue from another species
[29] = test system: Rattus norvegicus; test: Compound was tested for oral salidiuretic activity (control/drug treatment value) in rats expressed in Na+, mequiv/6 hr at a dose of 32 mg/kg; 0.259/0.680; assay type: functional, Urine
[30] = molecular target: Beta-2 adrenergic receptor (Canis lupus familiaris) (UniProt P54833); test: The compound was tested for beta-2 adrenergic receptor blocking activity in dogs
How it was run: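 In two dogs, drugs were injected via a cannulated saphenous vein, with increasing doses given every 30 min and each animal used once per substance. Isoproterenol-induced changes in diastolic arterial pressure after each dose were compared with isoproterenol control responses to calculate percent blockade. ID50 (50% inhibition) was estimated from the dose-response curve.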

[31] = test system: Rattus norvegicus; test: Compound was tested for oral salidiuretic activity (control/drug treatment value) in rats expressed as urinary output. at a dose of 32 mg/kg at 0-4 h; 9.02/11.67; assay type: functional, Urine
[32] = test system: Rattus norvegicus; test: Compound was tested for oral salidiuretic activity (control/drug treatment value) in rats expressed in Na+, mequiv/6 hr at a dose of 128 mg/kg;. 207/1.364; assay type: functional, Urine
[33] = test system: Rattus norvegicus; test: Compound was tested for oral salidiuretic activity (control/drug treatment value) in rats expressed as urinary output. at a dose of 32 mg/kg; 6.42/9.83; assay type: functional, Urine
[34] = test system: Rattus norvegicus; test: Compound was tested for oral salidiuretic activity (control/drug treatment value) in rats expressed in Na+, mequiv/6 hr at a dose of 64 mg/kg; 0.140/0.606
[35] = test system: Rattus norvegicus; test: Compound was tested for oral salidiuretic activity (control/drug treatment value) in rats expressed as urinary output. at a dose of 64 mg/kg; 10.33/12.42

Beta-2 adrenergic receptor (Canis lupus familiaris), sequence (P54833 whole entry, looked up): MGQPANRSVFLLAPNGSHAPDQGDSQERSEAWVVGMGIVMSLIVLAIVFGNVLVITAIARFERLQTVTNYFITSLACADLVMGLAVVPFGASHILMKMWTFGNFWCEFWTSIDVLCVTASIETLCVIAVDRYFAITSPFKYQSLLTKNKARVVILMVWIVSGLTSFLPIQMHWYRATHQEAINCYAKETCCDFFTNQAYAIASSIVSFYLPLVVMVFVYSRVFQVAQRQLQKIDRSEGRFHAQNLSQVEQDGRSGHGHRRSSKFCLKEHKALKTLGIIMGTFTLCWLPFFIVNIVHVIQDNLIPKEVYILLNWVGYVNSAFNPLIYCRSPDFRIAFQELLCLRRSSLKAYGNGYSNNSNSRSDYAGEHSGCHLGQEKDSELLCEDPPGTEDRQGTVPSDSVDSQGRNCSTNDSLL
Beta-1 adrenergic receptor (Homo sapiens), sequence (P08588 whole entry, looked up): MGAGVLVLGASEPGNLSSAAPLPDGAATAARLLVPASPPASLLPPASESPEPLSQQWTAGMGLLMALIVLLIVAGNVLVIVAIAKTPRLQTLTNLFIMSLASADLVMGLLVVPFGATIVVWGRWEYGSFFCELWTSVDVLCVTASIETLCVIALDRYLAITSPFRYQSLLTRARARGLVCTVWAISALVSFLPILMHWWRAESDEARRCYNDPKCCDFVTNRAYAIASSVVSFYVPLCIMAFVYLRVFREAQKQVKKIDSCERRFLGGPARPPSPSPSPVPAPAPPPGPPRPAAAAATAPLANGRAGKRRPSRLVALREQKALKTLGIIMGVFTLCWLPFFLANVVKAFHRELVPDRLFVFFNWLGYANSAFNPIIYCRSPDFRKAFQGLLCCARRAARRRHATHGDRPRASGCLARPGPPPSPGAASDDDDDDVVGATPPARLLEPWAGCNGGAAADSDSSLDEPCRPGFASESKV
Beta-2 adrenergic receptor (Rattus norvegicus), sequence (P10608 whole entry, looked up): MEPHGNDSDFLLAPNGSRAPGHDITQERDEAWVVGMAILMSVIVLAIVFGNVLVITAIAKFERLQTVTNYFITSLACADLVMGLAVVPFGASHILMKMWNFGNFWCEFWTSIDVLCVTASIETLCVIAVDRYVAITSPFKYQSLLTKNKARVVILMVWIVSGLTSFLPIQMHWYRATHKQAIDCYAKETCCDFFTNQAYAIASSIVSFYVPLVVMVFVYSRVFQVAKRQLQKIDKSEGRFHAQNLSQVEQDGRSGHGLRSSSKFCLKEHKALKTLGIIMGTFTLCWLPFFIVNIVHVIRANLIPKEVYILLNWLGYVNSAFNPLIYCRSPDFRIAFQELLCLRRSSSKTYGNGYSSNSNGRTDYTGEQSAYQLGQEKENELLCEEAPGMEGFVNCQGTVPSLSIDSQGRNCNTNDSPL

- ID50 [1]: > 1 mg/kg
- ID50 [4]: 0.045 mg/kg
Structure (SMILES): CC(C)NCC(O)COc1ccc(NC(=O)c2cccs2)cc1 (stereo not drawn)
- Activity [2]: 0.114
- treated urinary output [3]: 12.8 mL

- ID50 [1]: 0.25 mg/kg
- ID50 [4]: 0.17 mg/kg
Structure (SMILES): CC(C)NCC(O)COc1ccc(NC(=O)c2cccs2)cc1C(=O)OC(C)C (stereo not drawn)
- Activity [5]: 7.25 mL
- Activity [6]: 0.112

- ID50 [1]: > 1 mg/kg
- ID50 [4]: 0.03 mg/kg
Structure (SMILES): Cc1cc(NC(=O)c2cccs2)ccc1OCC(O)CNC(C)(C)C (stereo not drawn)
- Activity [7]: 10.33 mL
- Activity [8]: 0.14

- ID50 [1]: > 1 mg/kg
- ID50 [4]: 0.27 mg/kg
Structure (SMILES): CCCOC(=O)c1cc(NC(=O)c2cccs2)ccc1OCC(O)CNC(C)(C)C (stereo not drawn)
- Activity [9]: 7.17 mL
- Activity [10]: 0.202

Structure (SMILES): CC(C)NCC(O)COc1cccc2ccccc12 (stereo not drawn) [PROPRANOLOL]
- Activity [11]: 0.216
- Activity [12]: 9.05 mL
- Activity [13]: 9.05 mL
- Activity [14]: 0.216
- Activity [15]: 0.216
- Activity [16]: 0.216

- ED50 [18]: 0.00133 mg/kg
- ID50 [20]: 0.065 mg/kg
- ED50 [25]: 0.00176 mg/kg
- ED50 [28]: 0.00179 mg/kg
- ID50 [30]: > 1 mg/kg
Structure (SMILES): CCOC(=O)c1cc(NC(=O)c2cccs2)ccc1OCC(O)CNC(C)(C)C (stereo not drawn) [TIENOXOLOL]
- Activity [17]: 6.42 mL
- treated urinary output [19]: 11.2 mL
- Activity [21]: 0.207
- treated urinary output [22]: 9 mL
- Activity [23]: 0.207
- Activity [24]: 0.207
- Activity [26]: 9.99 mL
- Activity [27]: 7.42 mL
- Activity [29]: 0.259
- Activity [31]: 9.02 mL
- Activity [32]: 0.207
- treated urinary output [33]: 9.83 mL

- ID50 [1]: > 1 mg/kg
- ID50 [4]: 0.02 mg/kg
Structure (SMILES): Cc1cc(NC(=O)c2cccs2)ccc1OCC(O)CNC(C)C (stereo not drawn)
- Activity [34]: 0.14
- Activity [35]: 10.33 mL
